SMILES strings stand for the structures. In brackets after ≈: the same amount, converted by molar mass.

Data set [1] relates to Enterococcus faecalis. The data set can be described thus: Antibacterial activity against Enterococcus faecalis 08-10 after 18 to 24 hrs by NCCLS M100-S11 two fold serial dilution method. In kind it is functional.
Data set [2] relates to Klebsiella pneumoniae. The data set can be described thus: Antibacterial activity against Klebsiella pneumoniae 09-22 after 18 to 24 hrs by NCCLS M100-S11 two fold serial dilution method. In kind it is functional.
Data set [3] relates to Pseudomonas aeruginosa. The data set can be described thus: Antibacterial activity against Pseudomonas aeruginosa 09-32 after 18 to 24 hrs by NCCLS M100-S11 two fold serial dilution method. It counts as functional.
Data set [4] deals with Escherichia coli. The data set can be described thus: Antibacterial activity against Escherichia coli 08-22 after 18 to 24 hrs by NCCLS M100-S11 two fold serial dilution method. In kind it is functional.
The subject of data set [5] is Enterococcus faecalis. Description: Antibacterial activity against Enterococcus faecalis 08-12 after 18 to 24 hrs by NCCLS M100-S11 two fold serial dilution method. In kind it is functional.
The test system of data set [6] is Staphylococcus epidermidis. The data set can be described thus: Antibacterial activity against methicillin-sensitive Staphylococcus epidermidis 09-6 after 18 to 24 hrs by NCCLS M100-S11 two fold serial dilution method. It counts as functional. Put shortly:
(§1)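 Two-fold serial dilution in agar medium. MIC read as the lowest concentration giving complete inhibition of bacterial growth after incubation at 35 °C for 18–24 h.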

Data set [7] concerns Escherichia coli. Description: Antibacterial activity against Escherichia coli ATCC 25922 after 18 to 24 hrs by NCCLS M100-S11 two fold serial dilution method. It counts as functional. Conditions: ATCC25922.
Data set [8] deals with Streptococcus pneumoniae. The data set can be described thus: Antibacterial activity against Streptococcus pneumoniae 08-2 after 18 to 24 hrs by NCCLS M100-S11 two fold serial dilution method. It counts as functional.
A short description of data set [9]: Cytotoxicity against african green monkey Vero cells after 72 hrs by MTT assay. It counts as cell-based. To be noted: chlorocebus sabaeus. In outline: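 Vero cells were kept in Minimum Essential Medium with Earle's salts plus 10% fetal bovine serum at 37 °C under 5% CO₂. Cells were seeded at 1 × 10⁴ per well and allowed to recover 24 h. Medium was then replaced with assay medium containing compound or no drug, and cells were exposed for 72 h. CC₅₀ is the 50% cellular cytotoxic concentration.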

The subject of data set [10] is Streptococcus pneumoniae. Description: Antibacterial activity against Streptococcus pneumoniae 08-4 after 18 to 24 hrs by NCCLS M100-S11 two fold serial dilution method. In kind it is functional.
Data set [11] deals with Escherichia coli. Description: Antibacterial activity against Escherichia coli 08-21 after 18 to 24 hrs by NCCLS M100-S11 two fold serial dilution method. In kind it is functional.
Data set [12] deals with Staphylococcus epidermidis. The data set can be described thus: Antibacterial activity against methicillin-resistant Staphylococcus epidermidis 09-4 after 18 to 24 hrs by NCCLS M100-S11 two fold serial dilution method. It counts as functional. Put shortly: as §1
Data set [13] concerns Enterococcus faecium. The data set can be described thus: Antibacterial activity against Enterococcus faecium 08-2 after 18 to 24 hrs by NCCLS M100-S11 two fold serial dilution method. In kind it is functional.
The test system of data set [14] is Pseudomonas aeruginosa. The data set can be described thus: Antibacterial activity against Pseudomonas aeruginosa ATCC 27853 after 18 to 24 hrs by NCCLS M100-S11 two fold serial dilution method. It counts as functional.
The subject of data set [15] is Staphylococcus aureus. The data set can be described thus: Antibacterial activity against methicillin-sensitive Staphylococcus aureus 08-1 after 18 to 24 hrs by NCCLS M100-S11 two fold serial dilution method. It counts as functional.
Data set [16] concerns Pseudomonas aeruginosa. The data set can be described thus: Antibacterial activity against Pseudomonas aeruginosa 09-33 after 18 to 24 hrs by NCCLS M100-S11 two fold serial dilution method. In kind it is functional.
Data set [17] deals with Staphylococcus epidermidis. Description: Antibacterial activity against methicillin-sensitive Staphylococcus epidermidis 09-3 after 18 to 24 hrs by NCCLS M100-S11 two fold serial dilution method. In kind it is functional. In outline:
as §1

The subject of data set [18] is Enterococcus faecium. The data set can be described thus: Antibacterial activity against Enterococcus faecium 08-7 after 18 to 24 hrs by NCCLS M100-S11 two fold serial dilution method. In kind it is functional.
Data set [19] deals with Pseudomonas aeruginosa. The data set can be described thus: Antibacterial activity against Pseudomonas aeruginosa 09-34 after 18 to 24 hrs by NCCLS M100-S11 two fold serial dilution method. In kind it is functional.
In data set [20] the test system is Staphylococcus aureus. The data set can be described thus: Antibacterial activity against methicillin-resistant Staphylococcus aureus 08-1 after 18 to 24 hrs by NCCLS M100-S11 two fold serial dilution method. It counts as functional. In outline:
as §1

Data set [21] concerns Staphylococcus aureus. Description: Antibacterial activity against Staphylococcus aureus ATCC 25923 after 18 to 24 hrs by NCCLS M100-S11 two fold serial dilution method. In kind it is functional. Conditions: ATCC25923.
Data set [22] concerns Klebsiella pneumoniae. Description: Antibacterial activity against Klebsiella pneumoniae 09-23 after 18 to 24 hrs by NCCLS M100-S11 two fold serial dilution method. It counts as functional.

In the case of `COc1c(N2CCN(C/C(C)=N/NC(N)=O)C(C)C2)c(F)cc2c(=O)c(C(=O)O)cn(C3CC3)c12` (stereo not drawn), the minimal inhibitory concentration (MIC) with Enterococcus faecalis [1] is greater than 128 mg/L; against Klebsiella pneumoniae [2] it was greater than 128 mg/L; with Pseudomonas aeruginosa [3], 64 mg/L (≈ 131 µM); against Escherichia coli [4], greater than 128 mg/L; with Enterococcus faecalis [5], greater than 128 mg/L; in [6], 1 mg/L (≈ 2.05 µM). Further, the MIC against Escherichia coli [7] is greater than 128 mg/L; against Streptococcus pneumoniae [8], 64 mg/L (≈ 131 µM); with Streptococcus pneumoniae [10], 2 mg/L (≈ 4.09 µM); against Escherichia coli [11], greater than 128 mg/L; in data set [12], 2 mg/L (≈ 4.09 µM); with Enterococcus faecium [13], greater than 128 mg/L. The MIC in the data set on Pseudomonas aeruginosa [14] was greater than 128 mg/L; in the data set with Staphylococcus aureus [15] it was greater than 128 mg/L; in the data set on Pseudomonas aeruginosa [16], greater than 128 mg/L; in data set [17], 2 mg/L (≈ 4.09 µM); in the data set on Enterococcus faecium [18] it was greater than 128 mg/L; in the data set on Pseudomonas aeruginosa [19], greater than 128 mg/L. The MIC with Staphylococcus aureus [20] was 2 mg/L (≈ 4.09 µM); in the data set on Staphylococcus aureus [21] it was 4 mg/L (≈ 8.19 µM); with Klebsiella pneumoniae [22], greater than 128 mg/L. In data set [9], this compound returned a CC50 at 72 h of 500 mg/L (≈ 1020 µM).

Regarding `COc1c(N2CCN(C/C(C)=N/NC(C)=O)C(C)C2)c(F)cc2c(=O)c(C(=O)O)cn(C3CC3)c12` (stereo not drawn), the minimal inhibitory concentration (MIC) against Enterococcus faecalis [1] came out at 16 mg/L (≈ 32.8 µM); against Klebsiella pneumoniae [2], 0.25 mg/L (≈ 0.513 µM); in the data set with Pseudomonas aeruginosa [3], 0.25 mg/L (≈ 0.513 µM); against Escherichia coli [4] it was 16 mg/L (≈ 32.8 µM); against Enterococcus faecalis [5] it was 16 mg/L (≈ 32.8 µM); in data set [6], 0.25 mg/L (≈ 0.513 µM). In addition, the MIC with Escherichia coli [7] amounted to 8 mg/L (≈ 16.4 µM); against Streptococcus pneumoniae [8], 8 mg/L (≈ 16.4 µM); in the data set on Streptococcus pneumoniae [10] it was 0.25 mg/L (≈ 0.513 µM); against Escherichia coli [11], 16 mg/L (≈ 32.8 µM); in [12] it was 0.25 mg/L (≈ 0.513 µM); in the data set on Enterococcus faecium [13], 16 mg/L (≈ 32.8 µM). The MIC worked out at 4 mg/L (≈ 8.2 µM) in the data set on Pseudomonas aeruginosa [14]; 0.25 mg/L (≈ 0.513 µM) against Staphylococcus aureus [15]; 64 mg/L (≈ 131 µM) against Pseudomonas aeruginosa [16]; 0.25 mg/L (≈ 0.513 µM) in data set [17]; 16 mg/L (≈ 32.8 µM) in the data set with Enterococcus faecium [18]; 2 mg/L (≈ 4.1 µM) against Pseudomonas aeruginosa [19]. The MIC with Staphylococcus aureus [20] was 0.25 mg/L (≈ 0.513 µM); in the data set on Staphylococcus aureus [21], 0.25 mg/L (≈ 0.513 µM); in the data set with Klebsiella pneumoniae [22], 4 mg/L (≈ 8.2 µM). For the same compound, the cytotoxic concentration (CC50) at 72 h in data set [9] amounted to 707 mg/L (≈ 1450 µM).

Turning to `COc1c(N2CCN(C/C(C)=N/NC(=O)c3ccncc3)C(C)C2)c(F)cc2c(=O)c(C(=O)O)cn(C3CC3)c12` (stereo not drawn), the MIC with Enterococcus faecalis [1] came to 128 mg/L (≈ 232 µM); in the data set with Klebsiella pneumoniae [2] it was 16 mg/L (≈ 29.1 µM); in the data set on Pseudomonas aeruginosa [3], 4 mg/L (≈ 7.26 µM); in the data set on Escherichia coli [4], 64 mg/L (≈ 116 µM); against Enterococcus faecalis [5], 128 mg/L (≈ 232 µM); in data set [6], 0.25 mg/L (≈ 0.454 µM). For the same compound, the MIC in the data set on Escherichia coli [7] was 16 mg/L (≈ 29.1 µM); with Streptococcus pneumoniae [8], 32 mg/L (≈ 58.1 µM); in the data set on Streptococcus pneumoniae [10] it was 4 mg/L (≈ 7.26 µM); with Escherichia coli [11] it was 128 mg/L (≈ 232 µM); in [12], 2 mg/L (≈ 3.63 µM); against Enterococcus faecium [13] it was 64 mg/L (≈ 116 µM). Moreover, the MIC against Pseudomonas aeruginosa [14] stood at 4 mg/L (≈ 7.26 µM); in the data set with Staphylococcus aureus [15] it was 2 mg/L (≈ 3.63 µM); against Pseudomonas aeruginosa [16], 128 mg/L (≈ 232 µM); in [17], 0.25 mg/L (≈ 0.454 µM); with Enterococcus faecium [18], 64 mg/L (≈ 116 µM); with Pseudomonas aeruginosa [19], 32 mg/L (≈ 58.1 µM). Further, the MIC against Staphylococcus aureus [20] came out at 32 mg/L (≈ 58.1 µM); in the data set with Staphylococcus aureus [21], 2 mg/L (≈ 3.63 µM); in the data set with Klebsiella pneumoniae [22], 32 mg/L (≈ 58.1 µM). The compound further registered a CC50 at 72 h in [9] of 250 mg/L (≈ 454 µM).

For the compound `COc1c(N2CCN(C/C(C)=N/Nc3ccccc3)C(C)C2)c(F)cc2c(=O)c(C(=O)O)cn(C3CC3)c12` (stereo not drawn), the MIC was 4 mg/L (≈ 7.67 µM) in the data set with Enterococcus faecalis [1]; 0.25 mg/L (≈ 0.479 µM) in the data set on Klebsiella pneumoniae [2]; 0.25 mg/L (≈ 0.479 µM) in the data set on Pseudomonas aeruginosa [3]; 0.25 mg/L (≈ 0.479 µM) in the data set on Escherichia coli [4]; 4 mg/L (≈ 7.67 µM) against Enterococcus faecalis [5]; 0.25 mg/L (≈ 0.479 µM) in data set [6]. Besides, the MIC is 0.5 mg/L (≈ 0.959 µM) in the data set with Escherichia coli [7]; 0.25 mg/L (≈ 0.479 µM) with Streptococcus pneumoniae [8]; 0.25 mg/L (≈ 0.479 µM) against Streptococcus pneumoniae [10]; 4 mg/L (≈ 7.67 µM) in the data set with Escherichia coli [11]; 0.25 mg/L (≈ 0.479 µM) in [12]; 4 mg/L (≈ 7.67 µM) against Enterococcus faecium [13]. Moreover, the MIC is 2 mg/L (≈ 3.83 µM) against Pseudomonas aeruginosa [14]; 0.125 mg/L (≈ 0.24 µM) in the data set with Staphylococcus aureus [15]; 4 mg/L (≈ 7.67 µM) in the data set with Pseudomonas aeruginosa [16]; 0.25 mg/L (≈ 0.479 µM) in data set [17]; 4 mg/L (≈ 7.67 µM) with Enterococcus faecium [18]; 0.25 mg/L (≈ 0.479 µM) in the data set with Pseudomonas aeruginosa [19]. The MIC in the data set with Staphylococcus aureus [20], in the data set with Staphylococcus aureus [21] and in the data set on Klebsiella pneumoniae [22] was 0.125 mg/L (≈ 0.24 µM) throughout. Also, in data set [9], the CC50 at 72 h worked out at 11.1 mg/L (≈ 21.2 µM).

Usually MIC stands for the lowest concentration that inhibits growth of the organism. Broadly, the CC50 is the concentration at which the toxic effect on the cells reaches its halfway point.

Values taken from ChEMBL document CHEMBL1817648, “Synthesis and in vitro antibacterial activity of a series of novel gatifloxacin derivatives” (Eur J Med Chem, 2011).
